ChEMBL document CHEMBL5385854, “Discovery of PPARγ and glucocorticoid receptor dual agonists to promote the adiponectin and leptin biosynthesis in human bone marrow mesenchymal stem cells” (Eur J Med Chem, 2023)
Activity calls are given as the source filed them. The rule behind the calls is not given here.

What was measured:
Mesenchymal stem cells [1] = assay: Induction of adipogenesis in human BMMSC cells assessed as increase in lipid droplet accumulation at 5 uM after 7 days by Oil red O and hematoxylin staining based assay relative to IDX control; type: functional, cell-based; conditions: time 7.0 day
Outline: (§1)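 hBM-MSCs grown in low-glucose DMEM (1 g/L) with 10% FBS, Glutamax and penicillin-streptomycin, then differentiated in IDX medium containing compound, refreshed on days 3 and 6. On day 7, cells fixed in 10% neutral buffered formalin for 40 min and stained with 0.2% Oil Red O for 15 min, nuclei with hematoxylin. Dye eluted in isopropanol and read at 540 nm against IDX control.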

[2] = Induction of leptin biosynthesis in human BMMSC cells assessed as leptin level at 5 uM measured after 7 days by ELISA (RVB = 18 + /- 18 pg/ml); type: functional, Mesenchymal stem cells; conditions: time 7 day
[3] = Induction of adiponectin biosynthesis in human BMMSC cells assessed as adiponectin level at 5 uM measured after 7 days by ELISA (IDX Control = 100 +/- 57 pg/ml); type: functional, Mesenchymal stem cells; conditions: time 7 day
Outline: (§2)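 Human bone-marrow MSCs grown in low-glucose DMEM (1 g/L) with 10% FBS, 1% penicillin-streptomycin and 1% Glutamax. Compounds were given in adipogenic IDX medium, refreshed on days 3 and 6. On day 7, supernatant adiponectin was quantified by Quantikine ELISA against the IDX control. Mean ± SD, n = 3 independent experiments; one-way ANOVA with post-hoc tests.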

[4] = Induction of adiponectin biosynthesis in human BMMSC cells assessed as adiponectin level measured after 7 days by ELISA; conditions: Mesenchymal stem cells, 168 h
[5] = Induction of leptin biosynthesis in human BMMSC cells assessed as leptin level at 10 uM measured after 7 days by ELISA (RVB = 18 + /- 18 pg/ml); type: functional, Mesenchymal stem cells; conditions: time 7 day
[6] = Induction of adiponectin biosynthesis in human BMMSC cells assessed as adiponectin level at 10 uM measured after 7 days by ELISA (IDX Control = 100 +/- 57 pg/ml); type: functional, Mesenchymal stem cells; conditions: time 7 day
[7] = Induction of leptin biosynthesis in human BMMSC cells assessed as leptin level at 300 uM measured after 7 days by ELISA (RVB = 18 + /- 18 pg/ml); type: functional, Mesenchymal stem cells; conditions: time 7 day
[8] = Induction of adiponectin biosynthesis in human BMMSC cells assessed as adiponectin level at 300 uM measured after 7 days by ELISA (IDX Control = 100 +/- 57 pg/ml); type: functional, Mesenchymal stem cells; conditions: time 7 day; outline: as §2
[9] = Induction of leptin biosynthesis in human BMMSC cells assessed as leptin level at 1 uM measured after 7 days by ELISA (RVB = 18 + /- 18 pg/ml); type: functional, Mesenchymal stem cells; conditions: time 7 day
[10] = Induction of adiponectin biosynthesis in human BMMSC cells assessed as fold increase in production at 30 uM measured after 7 days by ELISA relative to IDX control; type: functional, Mesenchymal stem cells; conditions: time 7 day, 168 h; outline: as §2
[11] = Induction of leptin biosynthesis in human BMMSC cells assessed as fold increase in production at 30 uM measured after 10 days by ELISA relative to control; conditions: time 10 day
Mesenchymal stem cells [12] = assay: Induction of adipogenesis in human BMMSC cells assessed as increase in lipid droplet accumulation at 30 uM after 7 days by Oil red O and hematoxylin staining based assay relative to IDX control; type: functional, cell-based; conditions: time 7.0 day; outline: as §1

Compound	Activity [5]	Activity [6]	other results
COc1ccc(Cl)cc1C(=O)NCCc1ccc(S(=O)(=O)NC(=O)NC2CCCCC2)cc1 [GLYBURIDE]	–	–	Activity (Mesenchymal stem cells [1]): Active; Activity [2]: 30 pg/mL; Activity [3]: 475 pg/mL
CCc1ccc(CCOc2ccc(CC3SC(=O)NC3=O)cc2)nc1 (configuration not stated) [PIOGLITAZONE]	–	–	Activity (Mesenchymal stem cells [1]): Active; EC50 [4]: 600 nM; Activity [2]: 33 pg/mL; Activity [3]: 812 pg/mL
Cc1cc(O)c(C(=O)/C=C/c2ccc(F)c(F)c2)c(=O)o1	76 pg/mL	432 pg/mL	–
CC(=O)Oc1ccccc1C(=O)O [ASPIRIN]	–	–	Activity [7]: 20 pg/mL; Activity [8]: 330 pg/mL
C[C@@H]1C[C@H]2[C@@H]3CCC4=CC(=O)C=C[C@]4(C)[C@@]3(F)[C@@H](O)C[C@]2(C)[C@@]1(O)C(=O)CO [DEXAMETHASONE]	–	–	Activity [9]: 632 pg/mL
Cc1cc(O)c(C(=O)/C=C/c2ccoc2)c(=O)o1	171 pg/mL	320 pg/mL	–
Cc1cc(O)c(C(=O)/C=C/c2ccc(F)cc2)c(=O)o1	30 pg/mL	576 pg/mL	–
COc1cc(/C=C/C(=O)c2c(O)cc(C)oc2=O)ccc1O (stereo in doubt; form 2)	82 pg/mL	399 pg/mL	fold change (FC) [10]: 3.18; fold change (FC) [11]: 2.58
Cc1cc(O)c(C(=O)/C=C/c2cc(F)cc(F)c2)c(=O)o1	33 pg/mL	172 pg/mL	–
Cc1cc(O)c(C(=O)/C=C/c2ccc3c(c2)OCO3)c(=O)o1	91 pg/mL	208 pg/mL	–
COc1cc(/C=C/C(=O)c2c(O)cc(C)oc2=O)ccc1O (stereo in doubt; form 1) [listing 1 of 2 here]	–	–	Activity (Mesenchymal stem cells [12]): Active
COc1ccc(/C=C/C(=O)c2c(O)cc(C)oc2=O)cc1OC	80 pg/mL	747 pg/mL	–
Cc1cc(O)c(C(=O)/C=C/c2ccccc2)c(=O)o1	38 pg/mL	580 pg/mL	–
Cc1cc(O)c(C(=O)/C=C/c2ccccn2)c(=O)o1	95 pg/mL	396 pg/mL	–
Cc1cc(O)c(C(=O)/C=C/c2ccc(O)c(O)c2)c(=O)o1	16 pg/mL	243 pg/mL	–
Cc1cc(O)c(C(=O)/C=C/c2c[nH]c3ccccc23)c(=O)o1	41 pg/mL	396 pg/mL	–
COc1cc(/C=C/C(=O)c2c(O)cc(C)oc2=O)ccc1O (stereo in doubt; form 1) [listing 2 of 2 here]	–	–	fold change (FC) [10]: 3.3
Cc1cc(O)c(C(=O)/C=C/c2ccsc2)c(=O)o1	193 pg/mL	486 pg/mL	–
COc1cc(/C=C/C(=O)c2c(O)cc(C)oc2=O)ccc1F	40 pg/mL	567 pg/mL	–
Cc1cc(O)c(C(=O)/C=C/c2ccc(C)c(C)c2)c(=O)o1	17 pg/mL	438 pg/mL	–
